In brackets after ≈: the same amount, converted by molar mass. Some results are limits rather than exact numbers.

As usually defined, the MIC90 is an inhibitory concentration at the 90% level, which refers to growth in some studies and to a panel of isolates in others.

Common to all, as to format: functional
Holding throughout (conditions): time 7-14 day

The subject of assay [1] is Mycobacterium tuberculosis. The assay is described as follows: Antimycobacterial activity against N-cycloheptyl-4,6-dimethyl-1H-indole-2-carboxamide-resistant Mycobacterium tuberculosis IAR2 harboring MmpL3 S288T mutant assessed as bacterial growth inhibition incubated for 7 to 14 days by MABA assay. In general terms: The colour change of resazurin is a common sign of viable cells or microbes.

Assay [2] relates to Mycobacterium tuberculosis. The assay is described as follows: Antimycobacterial activity against multidrug resistant Mycobacterium tuberculosis V2475 assessed as bacterial growth inhibition incubated for 7 to 14 days by MABA assay. The method in brief:
(§1)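 Clinical M. tuberculosis isolates were tested in a microplate Alamar Blue assay (MABA), with isoniazid, rifampin, levofloxacin, ofloxacin and kanamycin as positive controls. The MIC is the lowest concentration giving at least a 90% reduction of the bacterial growth signal, averaged over three individual measurements.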

The test system of assay [3] is Mycobacterium tuberculosis. The assay is described as follows: Antimycobacterial activity against multidrug resistant Mycobacterium tuberculosis KZN494 assessed as bacterial growth inhibition incubated for 7 to 14 days by MABA assay. The method in brief: as §1
For assay [4], the system named is Mycobacterium tuberculosis. The assay is described as follows: Antimycobacterial activity against extensively drug resistant Mycobacterium tuberculosis TF274 assessed as bacterial growth inhibition incubated for 7 to 14 days by MABA assay. The procedure, abridged: as §1
For assay [5], the system named is Mycobacterium tuberculosis. The assay is described as follows: Antimycobacterial activity against extensively drug resistant Mycobacterium tuberculosis R506 assessed as bacterial growth inhibition incubated for 7 to 14 days by MABA assay. The procedure, abridged: as §1

Regarding `Cc1cc(C)c2cc(C(=O)NC3CCCCCC3)[nH]c2c1`, the MIC90 in assay [1] is 0.013 µg/mL (≈ 0.0457 µM).

Take `c1ccc(-c2ccc(-c3ccnc(CN4CCC5(CCCC5)CC4)c3)cc2)cc1`: the MIC90 in assay [2] turned out to be 0.063 µg/mL (≈ 0.165 µM); in assay [3], 0.016 µg/mL (≈ 0.0418 µM); in assay [4], 0.004 µg/mL (≈ 0.0105 µM); in assay [5] it was 0.031 µg/mL (≈ 0.081 µM); in assay [1], 1 µg/mL (≈ 2.61 µM).

On to `NNC(=O)c1ccncc1` [ISONIAZID], for which the MIC90 in assay [2] came to 16 µg/mL (≈ 117 µM); in assay [3], 16 µg/mL (≈ 117 µM); in assay [4], 8 µg/mL (≈ 58.3 µM); in assay [5] it was 8 µg/mL (≈ 58.3 µM); in assay [1] it was 0.04 µg/mL (≈ 0.292 µM).

Consider `NC[C@H]1O[C@H](O[C@H]2[C@H](O)[C@@H](O[C@H]3O[C@H](CO)[C@@H](O)[C@H](N)[C@H]3O)[C@H](N)C[C@@H]2N)[C@H](O)[C@@H](O)[C@@H]1O` [KANAMYCIN], for which the MIC90 was 2 µg/mL (≈ 4.13 µM) in assay [2], 2 µg/mL (≈ 4.13 µM) in assay [3], > 128 µg/mL in assay [4] and > 128 µg/mL in assay [5].

Consider `C[C@H]1COc2c(N3CCN(C)CC3)c(F)cc3c(=O)c(C(=O)O)cn1c23` [LEVOFLOXACIN ANHYDROUS], for which the MIC90 was determined as 1 µg/mL (≈ 2.77 µM) in assay [4] and 2 µg/mL (≈ 5.53 µM) in assay [5].

Consider `CC1COc2c(N3CCN(C)CC3)c(F)cc3c(=O)c(C(=O)O)cn1c23` (stereo not given) [OFLOXACIN], for which the MIC90 in assay [2] was found to be 0.5 µg/mL (≈ 1.38 µM); in assay [3] it was 0.5 µg/mL (≈ 1.38 µM); in assay [4], 8 µg/mL (≈ 22.1 µM); in assay [5], 4 µg/mL (≈ 11.1 µM).

On to `CO[C@H]1/C=C/O[C@@]2(C)Oc3c(C)c(O)c4c(O)c(c(/C=N/N5CCN(C)CC5)c(O)c4c3C2=O)NC(=O)/C(C)=C\C=C\[C@H](C)[C@H](O)[C@@H](C)[C@@H](O)[C@@H](C)[C@H](OC(C)=O)[C@@H]1C` [RIFAMPIN], for which the MIC90 in assay [2] was 4 µg/mL (≈ 4.86 µM); in assay [3], 128 µg/mL (≈ 156 µM); in assay [4], > 128 µg/mL; in assay [5], > 128 µg/mL.

(Values after ChEMBL document CHEMBL5321226, “Structure-directed identification of pyridine-2-methylamine derivatives as MmpL3 inhibitors for use as antitubercular agents” (Eur J Med Chem, 2023).)
